Key:
[1] = melting temperature; fluorescence melt of hairpins on a sequencing array, two-state fit, raised by 9.35 °C to match UV melts; settings: sodium 0.088 M
In short: (§1)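 Hairpins were imaged by Cy3 fluorescence on a sequenced MiSeq flow cell with annealed Cy3 and quencher oligos, in 50 mM Na-HEPES pH 8.0, 25 mM NaCl, in 2.5 °C steps up to 60 °C. Bootstrapped two-state fits of normalised signals gave melting temperature and folding enthalpy. Four replicates were combined by inverse variance, and fitted temperatures were raised by 9.35 °C to match UV melts.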

[2] = folding enthalpy; higher = less favourable; fluorescence melt of hairpins on a sequencing array, two-state fit; settings: sodium 0.088 M
In short: as §1

Which Tm [1] does the source give for GCGGGAGACCGC ((((....)))) here?
Its Tm is 66.3 °C.

What about the folding enthalpy [2] of the same sequence?
Its folding enthalpy is -14.4 kcal/mol.

Which Tm [1] does the source give for GATCACCTCTGTGATC ((((((....)))))) here?
The Tm was 55 °C.

And the folding enthalpy [2]?
The folding enthalpy was -42.2 kcal/mol.

With GCCAAGGGAAACTTTGGC (((((.(....).))))) as the sequence, how does the Tm [1] read?
Its Tm is 48.6 °C.

And the folding enthalpy [2]?
Its folding enthalpy is -30.1 kcal/mol.

For GATCACGCCCGTGATC ((((((....)))))), which Tm [1] is on record?
The Tm was 60.6 °C.

What about the folding enthalpy [2] of the same sequence?
The folding enthalpy was -39.8 kcal/mol.

With GGGACAGGAAACTGTTCC ((.((((....)))).)) as the sequence, how does the Tm [1] read?
The Tm was 51.4 °C.

What about the folding enthalpy [2] of the same sequence?
The folding enthalpy was -36.8 kcal/mol.

Which Tm [1] does the source give for GTTTGAGAAATCAAAC ((((((....)))))) here?
Its Tm is 47 °C.

What about the folding enthalpy [2] of the same sequence?
Its folding enthalpy is -27.6 kcal/mol.

Which Tm [1] does the source give for GTAACCGAAAGGTATAC ((((((....))).))) here?
The Tm was 35.2 °C.

What about the folding enthalpy [2] of the same sequence?
Its folding enthalpy is -14.9 kcal/mol.

With GCTAACGAAAGTTGTAGC ((((((....)))..))) as the sequence, how does the Tm [1] read?
The Tm was 38.3 °C.

What about the folding enthalpy [2] of the same sequence?
The folding enthalpy was -20.6 kcal/mol.

For CGCGGAAAAATCCGCG ((((((....)))))), which Tm [1] is on record?
The Tm was 58.9 °C.

What about the folding enthalpy [2] of the same sequence?
The folding enthalpy was -38.1 kcal/mol.

What does the source list for GGCTAGGGAAACCTAGTC (.(((((....))))).)?
Tm [1]: 48.8 °C; folding enthalpy [2]: -41.7 kcal/mol

Which Tm [1] does the source give for GCAGTCCGAAAGGATGC (((.(((....)))))) here?
The Tm was 52.3 °C.

What about the folding enthalpy [2] of the same sequence?
The folding enthalpy was -32.1 kcal/mol.

Which Tm [1] does the source give for GATCATGCCATGATC ((((((...)))))) here?
Its Tm is 50.9 °C.

What about the folding enthalpy [2] of the same sequence?
The folding enthalpy was -40 kcal/mol.

For GATCTCGGTGAGATC ((((((...)))))), which Tm [1] is on record?
The Tm was 55.9 °C.

And the folding enthalpy [2]?
The folding enthalpy was -12.9 kcal/mol.

With GCCTGTCGAAAGACGGC (((.(((....)))))) as the sequence, how does the Tm [1] read?
The Tm was 56.5 °C.

And the folding enthalpy [2]?
Its folding enthalpy is -31.2 kcal/mol.

What does the source list for GCATACGAAAGTAGTTGC ((((((....)))..)))?
Tm [1]: 33.1 °C; folding enthalpy [2]: -17.5 kcal/mol

What does the source list for GATCGCATTGGCGATC ((((((....))))))?
Tm [1]: 68.8 °C; folding enthalpy [2]: -33.2 kcal/mol

With CGTTCCGGAAACGGGACG (((.(((....))).))) as the sequence, how does the Tm [1] read?
Its Tm is 57.6 °C.

What about the folding enthalpy [2] of the same sequence?
Its folding enthalpy is -42.9 kcal/mol.

With GATAGAGGAAACTCTATC (((((((....))))))) as the sequence, how does the Tm [1] read?
The Tm was 50.2 °C.

What about the folding enthalpy [2] of the same sequence?
Its folding enthalpy is -42 kcal/mol.

With GCATGGGGAAACCCACGC ((.((((....)))).)) as the sequence, how does the Tm [1] read?
The Tm was 46.7 °C.

What about the folding enthalpy [2] of the same sequence?
The folding enthalpy was -23.8 kcal/mol.

For GTACGCGGAAACACGCAC ((.((.(....).)).)), which Tm [1] is on record?
The Tm was 31.1 °C.

What about the folding enthalpy [2] of the same sequence?
Its folding enthalpy is -12.6 kcal/mol.

Which Tm [1] does the source give for GGGAGAGGAAACTCCCCC (((.(((....))).))) here?
Its Tm is 49.4 °C.

What about the folding enthalpy [2] of the same sequence?
Its folding enthalpy is -17.8 kcal/mol.

For GCCTGGGGAAACTCGGGC (((.(.(....).).))), which Tm [1] is on record?
The Tm was 46.7 °C.

And the folding enthalpy [2]?
Its folding enthalpy is -31.8 kcal/mol.

For GTCGTTGGAAACAGCGAC ((((.((....)).)))), which Tm [1] is on record?
The Tm was 52.4 °C.

And the folding enthalpy [2]?
Its folding enthalpy is -37.5 kcal/mol.

Which results are given for GGTGAGCCGAAAGGCACC (((..(((....))))))?
Tm [1]: 44.3 °C; folding enthalpy [2]: -13.2 kcal/mol

Which results are given for GATCAAACATTGATC ((((((...))))))?
Tm [1]: 41.2 °C; folding enthalpy [2]: -31.4 kcal/mol

With GATCCAAGCCTGGATC ((((((....)))))) as the sequence, how does the Tm [1] read?
The Tm was 50.6 °C.

And the folding enthalpy [2]?
The folding enthalpy was -40 kcal/mol.

For GGCTAGGGAAACCTAACC ((.((((....)))).)), which Tm [1] is on record?
Its Tm is 35.2 °C.

What about the folding enthalpy [2] of the same sequence?
The folding enthalpy was -30.3 kcal/mol.

Which Tm [1] does the source give for GTACTCGAAAGAGTGTAC ((((((....)))..))) here?
Its Tm is 35.9 °C.

And the folding enthalpy [2]?
Its folding enthalpy is -12.6 kcal/mol.

For GATAGCGAAAGCTGAATC ((((((....)))..))), which Tm [1] is on record?
Its Tm is 27 °C.

What about the folding enthalpy [2] of the same sequence?
The folding enthalpy was -10.9 kcal/mol.

What does the source list for GATCTAAGTCTAGATC ((((((....))))))?
Tm [1]: 37.7 °C; folding enthalpy [2]: -25.4 kcal/mol

Which Tm [1] does the source give for GTGAGCCGAAAGGCACAC (((.(((....))).))) here?
Its Tm is 59.8 °C.

And the folding enthalpy [2]?
The folding enthalpy was -28.9 kcal/mol.

For GGCAGCGGAAACGCCGCC (((.(((....))).))), which Tm [1] is on record?
The Tm was 61.5 °C.

What about the folding enthalpy [2] of the same sequence?
The folding enthalpy was -31.3 kcal/mol.

For CGTGCGGAAACGCTGACG ((((((....)))..))), which Tm [1] is on record?
Its Tm is 42.5 °C.

And the folding enthalpy [2]?
Its folding enthalpy is -21.2 kcal/mol.

For GAGGCTGGAAACAACCTC ((((.((....)).)))), which Tm [1] is on record?
The Tm was 41.8 °C.

And the folding enthalpy [2]?
The folding enthalpy was -29.2 kcal/mol.

What does the source list for GGGTACGGAAACACACCC ((((..(....)..))))?
Tm [1]: 32.6 °C; folding enthalpy [2]: -21.9 kcal/mol

For GCCGTGCGAAAGCAGTGC ((..(((....)))..)), which Tm [1] is on record?
The Tm was 44.7 °C.

What about the folding enthalpy [2] of the same sequence?
Its folding enthalpy is -12.4 kcal/mol.

Which Tm [1] does the source give for GTACGCGAAAGCGCGTAC ((((((....)))..))) here?
The Tm was 62.5 °C.

What about the folding enthalpy [2] of the same sequence?
Its folding enthalpy is -25.7 kcal/mol.

What does the source list for GAACATGGAAACGTGTTC (((((.(....).)))))?
Tm [1]: 44.8 °C; folding enthalpy [2]: -40.1 kcal/mol

Which Tm [1] does the source give for GAACGGCCGAAAGGCTTC (((..(((....)))))) here?
Its Tm is 21.1 °C.

And the folding enthalpy [2]?
Its folding enthalpy is -7.62 kcal/mol.

Which Tm [1] does the source give for GAACCTGGAAACAGGTTC (((((((....))))))) here?
Its Tm is 65.5 °C.

And the folding enthalpy [2]?
The folding enthalpy was -36.9 kcal/mol.

Which results are given for CGTTCCGGAAACGGTACG (((.(((....))).)))?
Tm [1]: 50 °C; folding enthalpy [2]: -31.5 kcal/mol

With GATTTTGGAAACAAAATC (((((((....))))))) as the sequence, how does the Tm [1] read?
Its Tm is 51.7 °C.

What about the folding enthalpy [2] of the same sequence?
Its folding enthalpy is -46.4 kcal/mol.

Which results are given for GCTAATCGAAAGATAAGC (((.(((....))).)))?
Tm [1]: 42.8 °C; folding enthalpy [2]: -26.2 kcal/mol

With GATCCCGGCTGGGATC ((((((....)))))) as the sequence, how does the Tm [1] read?
The Tm was 60.4 °C.

And the folding enthalpy [2]?
The folding enthalpy was -32 kcal/mol.

Which results are given for GTGCTTCCGAAAGGACAC (((..(((....))))))?
Tm [1]: 39.7 °C; folding enthalpy [2]: -22.1 kcal/mol

For GCATCGCGAAAGCCGTGC (((..((....))..))), which Tm [1] is on record?
The Tm was 45.1 °C.

And the folding enthalpy [2]?
The folding enthalpy was -19.3 kcal/mol.

Reference: the array DNA melting data of Ke et al. (doi:10.1101/2024.01.08.574731)
